A word on the bioavailability: it is dose-corrected exposure relative to a reference, in per cent. A word on the half-life: it is the time in which the quantity being followed falls by half.

Results on one compound are retold here after ChEMBL document CHEMBL4725242, “Discovery of GS-9688 (Selgantolimod) as a Potent and Selective Oral Toll-Like Receptor 8 Agonist for the Treatment of Chronic Hepatitis B” (J Med Chem, 2020).

Calls of active or inactive are those of the source.

Data set [1] can be described thus: Immunomodulatory activity in human primary hepatocytes infected with HBV assessed as stimulation of CD8+T cell response to virus by measuring decrease in HBV DNA production treated with media from PBMC stimulated with 10 nM compound for 10 days relative to control. Format: functional. Also noted: scale not given: the % may be the effect or the level left. The following applies: time 10 day.

The nature of data set [2]: Clearance in dog hepatic microsomes at 2 uM measured up to 60 mins in presence of NADPH generating system by LC-MS/MS analysis. Type of data set: ADME, Canis lupus familiaris, Microsome. The following applies: liver microsomes. (Liver microsomes are a subcellular fraction often used to study metabolism.)
The nature of data set [3]: Drug metabolism in human hepatocytes assessed as oxidation of lipophilic chain. Type of data set: ADME, cell-based, Hepatocyte.
Data set [4] in a line: Volume of distribution at steady state in Sprague-Dawley rat at 1 mg/kg, iv administered as 30 mins infusion by HPLC-MS analysis. Type of data set: ADME, organism-based. The note with it: in vivo, read-out: Vdss. An outline of the steps:
(§1)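 30-min intravenous infusion: Sprague Dawley rats 1 mg/kg, beagle dogs 0.25 mg/kg, cynomolgus monkeys 0.1 mg/kg; n = 3 per species, reported as mean ± SD.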

Data set [5] can be described thus: Oral bioavailability in Sprague-Dawley rat at 5 mg/kg administered via gavage by HPLC-MS analysis. Format: ADME, organism-based. The following applies: in vivo. An outline of the steps: (§2)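 Oral dosing in 2% ethanol/40% PEG 300/58% 0.01N HCl: Sprague Dawley rats 5 mg/kg, beagle dogs 0.5 mg/kg, cynomolgus monkeys 3 mg/kg.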
The nature of data set [6]: Volume of distribution at steady state in Beagle dog at 0.25 mg/kg, iv administered as 30 mins infusion by HPLC-MS analysis. Format: ADME, organism-based, Canis lupus familiaris. The following applies: in vivo, read-out: Vdss. The gist of the method:
as §1

Data set [7] is described as follows: Half life in Beagle dog at 0.25 mg/kg, iv administered as 30 mins infusion by HPLC-MS analysis. The following applies: in vivo. Type of data set: ADME, organism-based, Canis lupus familiaris. The gist of the method: as §1
A short description of data set [8]: Drug absorption in cynomolgus monkey at 3 mg/kg, po administered via gavage by HPLC-MS analysis. Format: ADME, organism-based, Macaca fascicularis. The following applies: in vivo, read-out: Drug absorption. The gist of the method:
as §2

Data set [9] deals with T1, Toll-like receptor 8 (Homo sapiens) (UniProt Q9NR97).
T1 sequence (whole entry): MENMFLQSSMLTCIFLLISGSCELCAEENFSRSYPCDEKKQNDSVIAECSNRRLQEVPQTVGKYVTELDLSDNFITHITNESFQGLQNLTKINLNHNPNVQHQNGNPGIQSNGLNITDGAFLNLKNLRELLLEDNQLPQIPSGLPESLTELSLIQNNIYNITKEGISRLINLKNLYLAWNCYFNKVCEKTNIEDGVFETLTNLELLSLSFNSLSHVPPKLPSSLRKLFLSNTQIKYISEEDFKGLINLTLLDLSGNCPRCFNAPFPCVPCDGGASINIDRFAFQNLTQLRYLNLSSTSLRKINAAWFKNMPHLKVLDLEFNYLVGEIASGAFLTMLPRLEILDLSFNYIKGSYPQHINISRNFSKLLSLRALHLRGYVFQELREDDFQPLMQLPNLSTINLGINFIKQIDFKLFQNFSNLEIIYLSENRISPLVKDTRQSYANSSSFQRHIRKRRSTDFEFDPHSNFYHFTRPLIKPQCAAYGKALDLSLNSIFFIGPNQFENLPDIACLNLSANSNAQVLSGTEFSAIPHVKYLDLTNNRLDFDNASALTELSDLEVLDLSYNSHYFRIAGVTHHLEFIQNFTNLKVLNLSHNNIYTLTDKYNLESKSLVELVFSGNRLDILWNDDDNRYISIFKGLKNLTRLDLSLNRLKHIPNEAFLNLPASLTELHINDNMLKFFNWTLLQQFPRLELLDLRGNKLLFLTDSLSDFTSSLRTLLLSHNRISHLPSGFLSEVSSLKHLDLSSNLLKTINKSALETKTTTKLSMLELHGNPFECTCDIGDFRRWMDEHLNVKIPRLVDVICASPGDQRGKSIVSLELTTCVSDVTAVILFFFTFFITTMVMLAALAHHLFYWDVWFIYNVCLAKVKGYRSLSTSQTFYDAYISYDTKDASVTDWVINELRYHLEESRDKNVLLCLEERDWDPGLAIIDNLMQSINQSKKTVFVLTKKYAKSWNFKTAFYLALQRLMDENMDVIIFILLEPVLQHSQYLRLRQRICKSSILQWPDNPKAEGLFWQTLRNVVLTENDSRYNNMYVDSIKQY
Put plainly: Agonist activity at human TLR8 expressed in HEK293 cells assessed as increase in NF-kappaB activation incubated for 24 hrs by quanti-blue SEAP reporter gene assay. Type of data set: cell-based. The note with it: filed as agonist. An outline of the steps: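 HEK293 cells stably expressing human TLR8 reporter. Value taken as the minimum effective concentration (MEC), defined as the concentration giving a 3-fold increase in reporter signal above background.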
(A reporter such as luciferase makes a cellular process visible.)

Data set [10] in a line: Immunomodulatory activity in human primary hepatocytes infected with HBV assessed as stimulation of CD8+T cell response to virus by measuring decrease in HBV RNA production treated with media from PBMC stimulated with 10 nM compound for 10 days by PCR analysis relative to control. Format: functional. Set-up: scale not given: the % may be the effect or the level left. The following applies: time 10 day.

A further data set relates to PBMC. Put plainly: Immunomodulatory activity in human primary hepatocytes infected with HBV assessed as stimulation of CD8+T cell response to virus by measuring degradation of cccDNA treated with media from PBMC stimulated with 10 nM compound for 10 days. Type of data set: functional, cell-based. The note with it: time 10.0 day.
For data set [11], the system named is Probable ATP-dependent RNA helicase DDX58 (Homo sapiens). In words: Agonist activity at human RIG1 expressed in HEK293 cells assessed as induction of IFN-inducible ISG54 promoter activity up to 10 uM after overnight incubation by secreted lucia luciferase reporter gene assay. The note with it: dose microM <=10.

As to `CCCC[C@](C)(CO)Nc1nc(N)nc2cc(F)cnc12` [SELGANTOLIMOD], the Activity in data set [1] and in data set [10] was >50% throughout. Further, the CLhep predicted at 2 µM in [2] is 28.3 mL/min/kg. The Drug metabolism result in data set [3] is recorded as “Metabolite_Detected”. Moreover, the Vd in data set [4] is 1.1 L/kg; in data set [6], 1.01 L/kg. The same compound came in with a bioavailability in data set [5] of 8.8%. Moreover, the half-life in [7] is 1.32 h. Also, the Fa in data set [8] is 100%. Also, the MEC in data set [9] was 49 nM. The result (with PBMC; in data set [11]) was inactive.
